# Test results as given in ChEMBL document CHEMBL1127463, “Heteroaryl-fused 2-phenylisothiazolone inhibitors of cartilage breakdown” (J Med Chem, 1994).
# pIC50: −log10 of the molar value.
# Molecular target: Stromelysin-1 (Homo sapiens) (UniProt P08254)
# Assay: Tested for inhibition of stromelysin using [3H]transferrin, following pre-incubation with prostromelysin for 0 hr prior to activation by plasmin
# Details: concentration not given here
# Stromelysin-1 (Homo sapiens), sequence (P08254 whole entry, looked up): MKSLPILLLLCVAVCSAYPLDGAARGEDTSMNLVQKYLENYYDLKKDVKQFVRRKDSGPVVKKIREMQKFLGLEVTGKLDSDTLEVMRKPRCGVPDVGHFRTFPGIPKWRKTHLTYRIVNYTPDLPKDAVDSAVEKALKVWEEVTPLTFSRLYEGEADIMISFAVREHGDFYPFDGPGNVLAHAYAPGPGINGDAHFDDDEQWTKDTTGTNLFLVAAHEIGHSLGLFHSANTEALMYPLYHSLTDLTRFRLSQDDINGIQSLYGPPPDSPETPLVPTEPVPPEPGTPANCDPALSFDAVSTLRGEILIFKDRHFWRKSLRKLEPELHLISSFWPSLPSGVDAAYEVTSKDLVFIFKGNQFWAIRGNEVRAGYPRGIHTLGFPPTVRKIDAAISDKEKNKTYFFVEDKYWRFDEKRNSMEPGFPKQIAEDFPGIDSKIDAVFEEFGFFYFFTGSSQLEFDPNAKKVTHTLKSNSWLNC
row,Structure (SMILES),inhibition [%]
1,COc1ccc(OC)c(-n2sc3ncccc3c2=O)c1,51
2,COc1ccc(-n2sc3ncccc3c2=O)c(OC)c1,45

# Molecular target: Stromelysin-1 (Homo sapiens) (UniProt P08254)
# Assay: Tested for inhibition of stromelysin using [3H]transferrin, following pre-incubation with prostromelysin for 3 hr prior to activation by plasmin
# Details: concentration not given here
row,Structure (SMILES),inhibition [%]
1,COc1ccc(OC)c(-n2sc3ncccc3c2=O)c1,68
2,COc1ccc(-n2sc3ncccc3c2=O)c(OC)c1,65

# Species on record: Bos taurus
# Assay: In vitro inhibition of human recombinant IL-1-beta-induced breakdown of bovine cartilage in a cartilage organ culture assay
# Assay type: functional
# Details: not given
# Method in brief: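 Bovine nasal septum cartilage discs (1 mm × 8 mm, cut in eighths) cultured in DMEM + 5% FCS with antibiotics, ± rh IL-1β 500 ng/mL ± drug (DMSO ≤1%) for 40 h at 37 °C. Released GAG measured by 1,9-dimethylmethylene blue against chondroitin sulfate standard, µg/mg wet weight. Eight replicates per group; dose response gives IC50 (µM).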
row,Structure (SMILES),pIC50
1,COC(=O)c1ccccc1-n1sc2ncccc2c1=O,4.60
2,COC(=O)c1cccc(OC)c1-n1sc2ncccc2c1=O,5.10
3,CN(C)[C@@H]1C(O)=C(C(N)=O)C(=O)[C@@]2(O)C(O)=C3C(=O)c4c(O)cccc4[C@@](C)(O)[C@H]3C[C@@H]12 [TETRACYCLINE],< 4.52
4,COc1ccc2cc([C@H](C)C(=O)O)ccc2c1 [NAPROXEN],< 4.52
5,O=C1CCN(c2ccccc2)N1 [PHENIDONE],< 4.52
6,COc1ccc2c(c1)c(CC(=O)O)c(C)n2C(=O)c1ccc(Cl)cc1 [INDOMETHACIN],< 4.52
7,O=c1c2cccnc2sn1-c1ccc(Cl)cc1,5.07
8,O=c1c2cccnc2sn1-c1ccc(F)cc1,4.92

# Species on record: Bos taurus
# Assay: Tested in vitro at 30 uM for its ability to inhibit the human recombinant IL-1-beta-induced breakdown of bovine cartilage in a cartilage organ culture assay
# Assay type: functional
# Details: Cartilage tissue
# Method in brief: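 Cartilage organ culture screen at a single 30 µM concentration. Bovine nasal septum explants in DMEM/5% FCS with rh IL-1β 500 ng/mL, 40 h, 37 °C, 95% air/5% CO2. Proteoglycan breakdown read as GAG release by dimethylmethylene blue; 35SO4 uptake over a further 2 h used for viability. Eight replicates; percent inhibition.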
row,Structure (SMILES),inhibition [%]
1,CS(=O)(=O)Nc1ccc(-n2sc3ncccc3c2=O)cc1,28
2,COc1ccc(-n2sc3c(O)nc(O)nc3c2=O)cc1,49
3,O=c1c2cccnc2sn1-c1ccccn1,23
4,Nc1cccc(-n2sc3ncccc3c2=O)c1,34
5,COc1cc2c(=O)n(-c3ccccc3)sc2c(OC)n1,39
6,COc1ccc(-n2sc3c(OC)nccc3c2=O)cc1,20
7,O=c1c2ccnc(Cl)c2sn1-c1ccccc1,38
8,COc1cccc(OC)c1-n1sc2ncccc2c1=O,40
9,N#Cc1ccc(-n2sc3ncccc3c2=O)cc1,40
10,COc1nc(OC)c2sn(-c3ccc(C(F)(F)F)cc3)c(=O)c2n1,39
11,COc1ccc(-n2sc3c(OC)nc(OC)nc3c2=O)cc1,50
12,O=c1c2cccnc2sn1-c1cccc([N+](=O)[O-])c1,37
13,COC(=O)c1cccc(-n2sc3ncccc3c2=O)c1,35
14,COc1nc(OC)c2sn(-c3ccccc3)c(=O)c2n1,40
15,O=c1c2cccnc2sn1-c1ccc(C(F)(F)F)cc1,17
16,O=c1c2cccnc2sn1-c1ccccc1Cl,0
